Tests used:
BXPC-3 cells [1] = test: ELISA for IL6, IL8 and TNF-α secretion; type: cell-based; conditions: BXPC-3, 30 ng/mL PMA, 10, 20, 40 μmol/L, 24 h
HDAC8 = biological target: T1, HDAC8 (Homo sapiens, UniProt Q9BY41); test: HDACs selectivity assay; type: biochemical
T1 sequence (Q9BY41 1-377): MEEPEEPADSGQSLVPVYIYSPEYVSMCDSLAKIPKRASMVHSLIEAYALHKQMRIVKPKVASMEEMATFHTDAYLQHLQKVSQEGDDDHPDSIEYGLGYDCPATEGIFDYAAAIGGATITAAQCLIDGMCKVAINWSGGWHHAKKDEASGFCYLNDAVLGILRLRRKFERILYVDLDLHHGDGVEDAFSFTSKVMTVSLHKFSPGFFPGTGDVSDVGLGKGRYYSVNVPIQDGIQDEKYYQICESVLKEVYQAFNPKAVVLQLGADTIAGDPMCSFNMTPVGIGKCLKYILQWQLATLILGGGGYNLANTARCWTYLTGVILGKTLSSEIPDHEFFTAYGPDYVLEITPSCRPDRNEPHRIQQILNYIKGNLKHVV
Outline: (§1)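 Enzyme selectivity panel was run by an outside contract lab to its standard assay protocols. IC50 values came from dose–response fitting of the data points. Each experiment was done independently at least three times.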

SIRT6 [2] = biological target: T2, SIRT6 (Homo sapiens, UniProt Q8N6T7); test: FDL assay of SIRT6 deacetylation on H3K9Ac peptide; type: biochemical
T2 sequence (Q8N6T7 whole entry): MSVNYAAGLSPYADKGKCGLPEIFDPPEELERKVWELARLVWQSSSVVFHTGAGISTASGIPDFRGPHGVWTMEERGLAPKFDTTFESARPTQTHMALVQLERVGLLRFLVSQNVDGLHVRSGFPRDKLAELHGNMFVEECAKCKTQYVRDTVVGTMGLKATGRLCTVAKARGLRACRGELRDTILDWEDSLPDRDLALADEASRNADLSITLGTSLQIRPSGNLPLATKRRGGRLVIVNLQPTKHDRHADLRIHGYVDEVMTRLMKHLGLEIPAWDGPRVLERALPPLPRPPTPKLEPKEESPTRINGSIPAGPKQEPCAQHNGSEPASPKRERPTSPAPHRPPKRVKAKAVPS
Outline: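 Recombinant SIRT6 was expressed in E. coli BL21 in LB with 100 μg/mL ampicillin at 37 °C. Expression was induced with 0.5 mmol/L IPTG at OD600 0.8, then grown 18 h at 16 °C and purified by an earlier method.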

BXPC-3 cells [3] = test: Proliferation assay; type: cell-based; conditions: BXPC-3, up to 20 μmol/L, 48 h, CCK-8
[4] = tested on: SIRT6 mutants (Y5A, T57A, P62A, D63A, P67A, H68A, V70A, P80A, K81A, Y257A); test: FDL assay on SIRT6 Pocket Z mutants; type: biochemical, human
Outline: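 SIRT6 point mutants were made by site-directed mutagenesis. Each plasmid was expressed separately in E. coli BL21 (LB, 100 μg/mL ampicillin, 37 °C), induced with 0.5 mmol/L IPTG at OD600 0.8 for 18 h at 16 °C, and purified as for wild type.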

SIRT6 [5] = biological target: T2, SIRT6; test: Competition assay between SIRT6 substrates and JYQ-42; type: biochemical; conditions: FDL competition assay
HDAC1 = HDAC1 (Homo sapiens, UniProt Q13547); test: HDACs selectivity assay; type: biochemical
Chain of HDAC1 (Q13547 whole entry): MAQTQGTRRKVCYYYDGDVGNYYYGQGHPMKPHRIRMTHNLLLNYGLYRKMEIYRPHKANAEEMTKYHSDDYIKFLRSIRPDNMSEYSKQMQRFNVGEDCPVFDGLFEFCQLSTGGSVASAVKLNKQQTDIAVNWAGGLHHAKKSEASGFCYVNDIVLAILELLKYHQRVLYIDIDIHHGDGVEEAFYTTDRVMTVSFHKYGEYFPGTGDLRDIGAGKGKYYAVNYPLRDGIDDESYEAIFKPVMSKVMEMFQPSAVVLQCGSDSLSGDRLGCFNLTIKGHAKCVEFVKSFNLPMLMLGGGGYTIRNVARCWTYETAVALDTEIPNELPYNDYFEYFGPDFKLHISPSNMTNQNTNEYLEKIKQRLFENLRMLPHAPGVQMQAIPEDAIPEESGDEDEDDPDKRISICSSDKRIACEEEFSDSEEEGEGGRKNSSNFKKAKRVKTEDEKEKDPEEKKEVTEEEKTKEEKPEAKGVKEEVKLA
Outline: as §1

MiaPaCa-2 cells [6] = test: Proliferation assay; type: cell-based; conditions: MiaPaCa-2, up to 20 μmol/L, 48 h, CCK-8
SIRT1 = biological target: T3, SIRT1 (Homo sapiens, UniProt Q96EB6); test: HDACs selectivity assay; type: biochemical
T3 sequence (Q96EB6 1-747): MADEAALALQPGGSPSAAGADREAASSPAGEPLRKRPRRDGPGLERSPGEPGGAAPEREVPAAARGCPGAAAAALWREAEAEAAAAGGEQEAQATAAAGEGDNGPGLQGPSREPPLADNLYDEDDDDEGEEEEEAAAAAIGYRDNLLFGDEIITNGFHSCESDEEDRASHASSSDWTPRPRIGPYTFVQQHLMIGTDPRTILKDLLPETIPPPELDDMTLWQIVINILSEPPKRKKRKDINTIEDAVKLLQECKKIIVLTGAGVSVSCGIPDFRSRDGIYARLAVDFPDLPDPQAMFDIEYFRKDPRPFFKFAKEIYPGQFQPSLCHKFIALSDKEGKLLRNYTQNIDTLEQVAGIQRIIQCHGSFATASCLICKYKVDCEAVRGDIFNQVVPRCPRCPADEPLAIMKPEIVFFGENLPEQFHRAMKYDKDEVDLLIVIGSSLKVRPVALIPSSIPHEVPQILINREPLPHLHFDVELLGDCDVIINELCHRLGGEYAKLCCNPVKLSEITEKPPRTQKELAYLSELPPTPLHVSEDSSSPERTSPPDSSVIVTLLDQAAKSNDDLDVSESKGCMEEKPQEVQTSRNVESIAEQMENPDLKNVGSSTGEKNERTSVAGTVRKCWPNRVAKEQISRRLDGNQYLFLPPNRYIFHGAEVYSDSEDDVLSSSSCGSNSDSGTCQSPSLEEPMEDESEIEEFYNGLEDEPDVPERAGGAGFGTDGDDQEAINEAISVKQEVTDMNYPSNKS
Outline: as §1

HDAC5 = HDAC5 (Homo sapiens, UniProt Q9UQL6); test: HDACs selectivity assay; type: biochemical
Chain of HDAC5 (Q9UQL6 whole entry): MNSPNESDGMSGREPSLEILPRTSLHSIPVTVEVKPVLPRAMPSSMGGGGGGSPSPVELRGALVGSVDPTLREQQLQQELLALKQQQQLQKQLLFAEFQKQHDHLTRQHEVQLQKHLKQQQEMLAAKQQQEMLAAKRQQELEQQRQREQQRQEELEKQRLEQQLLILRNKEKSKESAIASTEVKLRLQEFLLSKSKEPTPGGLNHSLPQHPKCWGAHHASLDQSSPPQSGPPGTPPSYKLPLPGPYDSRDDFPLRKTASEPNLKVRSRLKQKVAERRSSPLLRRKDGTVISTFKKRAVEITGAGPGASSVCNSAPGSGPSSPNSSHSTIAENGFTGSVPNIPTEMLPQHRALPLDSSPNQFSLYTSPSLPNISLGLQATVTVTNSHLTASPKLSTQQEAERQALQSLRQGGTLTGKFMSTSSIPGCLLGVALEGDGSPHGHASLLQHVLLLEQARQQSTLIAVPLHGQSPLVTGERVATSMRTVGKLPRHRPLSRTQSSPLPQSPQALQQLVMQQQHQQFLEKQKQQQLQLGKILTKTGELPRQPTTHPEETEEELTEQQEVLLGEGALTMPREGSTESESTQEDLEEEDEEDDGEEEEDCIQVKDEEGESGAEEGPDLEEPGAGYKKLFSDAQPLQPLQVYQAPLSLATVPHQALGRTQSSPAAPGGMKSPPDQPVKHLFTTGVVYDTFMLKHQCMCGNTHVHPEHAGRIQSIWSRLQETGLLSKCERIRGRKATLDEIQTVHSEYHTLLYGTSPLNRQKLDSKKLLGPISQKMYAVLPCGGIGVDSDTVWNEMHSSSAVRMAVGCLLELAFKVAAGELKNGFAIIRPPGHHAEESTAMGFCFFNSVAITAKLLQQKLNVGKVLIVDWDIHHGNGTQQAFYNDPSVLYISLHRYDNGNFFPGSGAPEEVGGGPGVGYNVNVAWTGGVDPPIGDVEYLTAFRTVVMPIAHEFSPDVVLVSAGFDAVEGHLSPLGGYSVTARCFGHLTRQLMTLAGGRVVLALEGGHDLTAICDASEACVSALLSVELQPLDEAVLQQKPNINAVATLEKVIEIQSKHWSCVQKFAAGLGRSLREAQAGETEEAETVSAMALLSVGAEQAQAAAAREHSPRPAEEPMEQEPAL
Outline: as §1

SIRT6 [7] = biological target: T2, SIRT6; test: Biolayer interferometry; type: binding
MiaPaCa-2 cells [8] = test: Western blot of SIRT6 substrates H3K9Ac, H3K18Ac, H3K56Ac; type: cell-based; conditions: MiaPaCa-2, different concentrations of JYQ-42, Western blot
Outline: (§2)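 BXPC-3 cells were grown in RPMI1640 and MiaPaCa-2 cells in DMEM, each with 10% FBS and penicillin/streptomycin, at 37 °C under 5% CO2. Both lines were STR-verified. Cells took test compound at 0, 10, 20 or 40 μmol/L for 24 or 48 h and were lysed in 1× SDS loading buffer. Proteins were separated on 12% SDS-PAGE and transferred to PVDF. Blocking used Tris-NaCl pH 7.5 with Tween-20 and 5% milk. Detection was chemiluminescent (HRP), with β-actin as loading control.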

SIRT6 [9] = biological target: T2, SIRT6; test: Enzymatic kinetic assays by HPLC; type: biochemical; conditions: for kcat (Ac-RHKK-Ac-AMC): varied Ac-RHKK-Ac-AMC, HPLC
BXPC-3 cells [10] = test: Western blot of SIRT6 substrates H3K9Ac, H3K18Ac, H3K56Ac; type: cell-based; conditions: BXPC-3, indicated doses of JYQ-42 for 24 h
Outline: as §2

IC50 (HDAC8): > 100 µM | inhibition ratio at 50 μmol/L on H3K9Ac (SIRT6 [2]): 90.7% | IC50 values on SIRT6 mutants ([4]; Y5A, T57A, P62A, D63A, P67A, H68A, V70A, P80A, K81A, Y257A versus wild type): increased | effect of increasing NAD^+ or Ac-RHKK-Ac-AMC on the inhibition (SIRT6 [5]): did not interfere with the inhibition | IC50 (HDAC1): > 100 µM | IC50 (SIRT1): > 100 µM | IC50 (HDAC5): > 100 µM | Kd (SIRT6 [7]): 13.2 µM | inhibition mode (SIRT6 [9]; Lineweaver–Burk analysis towards NAD^+ and Ac-RHKK-Ac-AMC): non-competitive inhibitor | kcat (Ac-RHKK-Ac-AMC) (SIRT6 [9]; SIRT6 with 1 μmol/L JYQ-42): 33.65 × 10^−4 S^−1 | kcat (Ac-RHKK-Ac-AMC) (SIRT6 [9]; SIRT6 with 3 μmol/L JYQ-42): 22.12 × 10^−4 S^−1 | kcat (Ac-RHKK-Ac-AMC) (SIRT6 [9]; SIRT6 with 10 μmol/L JYQ-42): 13.86 × 10^−4 S^−1
Structure (SMILES): Nc1nonc1-n1cc(C(=O)N/N=C/c2cc(Cl)cc(C(F)(F)F)c2)nn1 [JYQ-42]
secretion levels of IL6, IL8 and TNF-α (BXPC-3 cells [1]): blocked the secretion levels | cell growth (BXPC-3 cells [3]): no significant impact on cell growth | inhibition of SIRT6 deacetylation, T57A and H68A mutants ([4]; mutations T57A and H68A): completely disrupted JYQ-42 inhibition | cell growth (MiaPaCa-2 cells [6]): no significant impact on cell growth | levels of H3K9Ac, H3K18Ac and H3K56Ac (MiaPaCa-2 cells [8]): increased the levels of H3K9Ac, H3K18Ac and H3K56Ac in a dose-dependent manner | levels of H3K9Ac, H3K18Ac and H3K56Ac (BXPC-3 cells [10]): increased the levels of H3K9Ac, H3K18Ac and H3K56Ac in a dose-dependent manner
